Measured values as given in article PMC7445463 (Diabetologia, 2020).

Key:
[1] = system: Primary human retinal microvascular endothelial cells (ACBRI-181); assay: DMOG chemical hypoxia model; format: cell-based; conditions: DHA 50μM, AICAR 0.5mM; DMOG 400 μM 24h
Summary of the method: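 Primary human retinal microvascular endothelial cells (passage 6–8) grown in endothelial growth medium with 10% FBS. At 70% confluence, exposed 24 h to DMOG 400 μM with or without AICAR 0.5 mM or DHA 50 μM. HIF-1α, HIF-2α, VEGF, ZO-1 and vimentin assessed by immunofluorescence, plus a cell migration assay. AMPK activity by western blot.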

[2] = system: Arrb2+/+ beta cells; assay: F-actin depolymerisation, phalloidin staining; format: cell-based, mouse; conditions: 1μmol/l
Summary of the method: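 F-actin depolymerisation assessed by Alexa Fluor 488-conjugated phalloidin staining. FAK phosphorylation assessed by immunofluorescence.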

[3] = system: C2C12 murine myotubes; assay: ATPγS glucose uptake; format: cell-based; conditions: 100 μM
[4] = system: adiponectin receptor; assay: HFD-fed DBA/2J mice with AdipoRon, 9 weeks; format: in vivo, mouse; conditions: HFD supplemented with AdipoRon
[5] = i.v. beta-hydroxybutyrate infusion crossover study, T2D; format: in vivo, human
[6] = CREDENCE trial; format: in vivo, human
[7] = system: patients with type 2 diabetes and CKD; assay: CREDENCE acute eGFR decline; format: in vivo, human; conditions: week 3
[8] = 6 weeks
[9] = system: Notch pathway; assay: PHA-activated co-cultures of obASCs and MNCs; format: cell-based, human; conditions: PHA-activated obASC/MNC co-cultures
Summary of the method: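 Human obese adipose-derived stem cells were co-cultured with mononuclear cells under phytohemagglutinin A activation, with or without the Notch inhibitor DAPT. Separately, the stem cells were transfected or not with Dner-targeting siRNA. Cytokine secretion into the medium was measured by ELISA, and expression by RT-qPCR.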

[10] = ACCORD trial, cardiovascular autonomic neuropathy; format: in vivo, human; conditions: 95%CI 0.78 - 1.07
[11] = system: obese men without diabetes; assay: FLT-PET/MRI and pancreatic enzymes during liraglutide; format: in vivo, human
[12] = iv bolus of purified MGO in mice, immune cell numbers; format: in vivo, mouse
[13] = system: human retinal endothelial cells (hRECs); assay: MGO exposure of human retinal endothelial cells; format: cell-based; conditions: 500μM, 72h
[14] = system: Rev-erbα; assay: Rev-erbα agonist and antagonist in beta cells and human islets; format: cell-based
Summary of the method: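 Cells used were rat INS-1E, human EndoC-βH1 and human islets. Rev-erbα was modulated with agonist, antagonist or siRNA knock-down. Stress was glucotoxicity (INS-1E, EndoC-βH1) or cytokines (INS-1E, human islets). Glucose-induced insulin secretion was read by HTRF, apoptosis as cleaved caspase-3, and Rev-erbα protein by western blot.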

[15] = biological target: neprilysin (Mus musculus, UniProt Q61391); assay: Exogenous glucagon after sacubitril in mice; format: in vivo; conditions: 0.7 nmol/g; glucagon 96 ng/g; n=10
[16] = Intrajejunal metformin with or without bile exclusion or TCA, T2DM; format: in vivo, human; conditions: metformin with TCA 4 g supplementation; endogenous bile included
[17] = system: differentiated adipocytes (wild type); assay: Adipocyte glucose uptake after dexamethasone; format: cell-based, human; conditions: 0.3 μM/24 h; WT cultures; n=6
[18] = Brain insulin sensitivity by fMRI with intranasal insulin, prediabetes; format: in vivo, human; conditions: 25 mg qd, 8 weeks
[19] = Empagliflozin 24 weeks in T2DM and HFpEF; format: in vivo, human; conditions: after 24 weeks; baseline 126
[20] = HFD-induced obese mice, empagliflozin 8 weeks; format: in vivo, mouse; design: AUC glucose / AUC insulin: unit not given beside the values
[21] = db/db mice, empagliflozin alone or with linagliptin, 8 weeks; format: in vivo, mouse; conditions: 10 mg/kg (of each)
Summary of the method: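 Male 8-week-old db/db mice (BKS.Cg-Dock7m+/+Leprdb/J) received vehicle, SGLT2 inhibitor 10 mg/kg, or SGLT2 inhibitor plus DPP4 inhibitor (10 mg/kg each) for 8 weeks. Heterozygous db/+ mice served as non-diabetic controls. Plasma glucose, fructosamine, glycated albumin and urinary albumin-to-creatinine ratio were measured at weeks 0 and 8.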

[22] = system: patients with type 2 diabetes; assay: Network meta-analysis of antidiabetic medications on blood pressure; design: species or system human
[23] = CAROLINA trial; format: in vivo, human; conditions: 5 mg; regardless of age group
[24] = biological target: Piezo1 (Mus musculus, UniProt E2JF22); assay: In situ pancreas perfusion, insulin secretion
Summary of the method: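 Mice were β-cell-specific Piezo1 knockouts (RIP-Cre+Piezo1f/f). Insulin secretion was measured by in situ pancreas perfusion.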

[25] = biological target: Piezo1 (Homo sapiens, UniProt Q92508); assay: Ca2+ imaging in human β-cells; format: cell-based
Summary of the method: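 Human β-cells loaded for Ca2+ imaging. Amplitude of glucose-induced [Ca2+]i oscillations recorded with and without a Piezo1-inhibiting test compound.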

[26] = 4-week treatment of DIO mice, body weight loss; format: in vivo, mouse; conditions: s.c., 4 weeks, human equivalent doses
[27] = 1.5 mg once weekly; 95% CI 0.79, 0.99; cited from earlier work
[28] = EVOLVE study, insulin detemir in pregnancy; format: in vivo, human; conditions: 727 vs 730 women
Summary of the method: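 […] in women with pre-existing diabetes comparing the test basal insulin with another basal insulin. The primary endpoint was the number of women completing ≥22 weeks of gestation without major congenital malformations, perinatal death or neonatal death. It was analysed as crude and adjusted risk difference between treatment groups.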

[29] = biological target: neprilysin (Homo sapiens, UniProt P08473); assay: Mixed meal after single dose sacubitril/valsartan, healthy males; format: in vivo; conditions: 194 mg sacubitril / 206 mg valsartan single dose

Piezo1 (Mus musculus, UniProt E2JF22), sequence (E2JF22 whole entry, the tested form may be a part): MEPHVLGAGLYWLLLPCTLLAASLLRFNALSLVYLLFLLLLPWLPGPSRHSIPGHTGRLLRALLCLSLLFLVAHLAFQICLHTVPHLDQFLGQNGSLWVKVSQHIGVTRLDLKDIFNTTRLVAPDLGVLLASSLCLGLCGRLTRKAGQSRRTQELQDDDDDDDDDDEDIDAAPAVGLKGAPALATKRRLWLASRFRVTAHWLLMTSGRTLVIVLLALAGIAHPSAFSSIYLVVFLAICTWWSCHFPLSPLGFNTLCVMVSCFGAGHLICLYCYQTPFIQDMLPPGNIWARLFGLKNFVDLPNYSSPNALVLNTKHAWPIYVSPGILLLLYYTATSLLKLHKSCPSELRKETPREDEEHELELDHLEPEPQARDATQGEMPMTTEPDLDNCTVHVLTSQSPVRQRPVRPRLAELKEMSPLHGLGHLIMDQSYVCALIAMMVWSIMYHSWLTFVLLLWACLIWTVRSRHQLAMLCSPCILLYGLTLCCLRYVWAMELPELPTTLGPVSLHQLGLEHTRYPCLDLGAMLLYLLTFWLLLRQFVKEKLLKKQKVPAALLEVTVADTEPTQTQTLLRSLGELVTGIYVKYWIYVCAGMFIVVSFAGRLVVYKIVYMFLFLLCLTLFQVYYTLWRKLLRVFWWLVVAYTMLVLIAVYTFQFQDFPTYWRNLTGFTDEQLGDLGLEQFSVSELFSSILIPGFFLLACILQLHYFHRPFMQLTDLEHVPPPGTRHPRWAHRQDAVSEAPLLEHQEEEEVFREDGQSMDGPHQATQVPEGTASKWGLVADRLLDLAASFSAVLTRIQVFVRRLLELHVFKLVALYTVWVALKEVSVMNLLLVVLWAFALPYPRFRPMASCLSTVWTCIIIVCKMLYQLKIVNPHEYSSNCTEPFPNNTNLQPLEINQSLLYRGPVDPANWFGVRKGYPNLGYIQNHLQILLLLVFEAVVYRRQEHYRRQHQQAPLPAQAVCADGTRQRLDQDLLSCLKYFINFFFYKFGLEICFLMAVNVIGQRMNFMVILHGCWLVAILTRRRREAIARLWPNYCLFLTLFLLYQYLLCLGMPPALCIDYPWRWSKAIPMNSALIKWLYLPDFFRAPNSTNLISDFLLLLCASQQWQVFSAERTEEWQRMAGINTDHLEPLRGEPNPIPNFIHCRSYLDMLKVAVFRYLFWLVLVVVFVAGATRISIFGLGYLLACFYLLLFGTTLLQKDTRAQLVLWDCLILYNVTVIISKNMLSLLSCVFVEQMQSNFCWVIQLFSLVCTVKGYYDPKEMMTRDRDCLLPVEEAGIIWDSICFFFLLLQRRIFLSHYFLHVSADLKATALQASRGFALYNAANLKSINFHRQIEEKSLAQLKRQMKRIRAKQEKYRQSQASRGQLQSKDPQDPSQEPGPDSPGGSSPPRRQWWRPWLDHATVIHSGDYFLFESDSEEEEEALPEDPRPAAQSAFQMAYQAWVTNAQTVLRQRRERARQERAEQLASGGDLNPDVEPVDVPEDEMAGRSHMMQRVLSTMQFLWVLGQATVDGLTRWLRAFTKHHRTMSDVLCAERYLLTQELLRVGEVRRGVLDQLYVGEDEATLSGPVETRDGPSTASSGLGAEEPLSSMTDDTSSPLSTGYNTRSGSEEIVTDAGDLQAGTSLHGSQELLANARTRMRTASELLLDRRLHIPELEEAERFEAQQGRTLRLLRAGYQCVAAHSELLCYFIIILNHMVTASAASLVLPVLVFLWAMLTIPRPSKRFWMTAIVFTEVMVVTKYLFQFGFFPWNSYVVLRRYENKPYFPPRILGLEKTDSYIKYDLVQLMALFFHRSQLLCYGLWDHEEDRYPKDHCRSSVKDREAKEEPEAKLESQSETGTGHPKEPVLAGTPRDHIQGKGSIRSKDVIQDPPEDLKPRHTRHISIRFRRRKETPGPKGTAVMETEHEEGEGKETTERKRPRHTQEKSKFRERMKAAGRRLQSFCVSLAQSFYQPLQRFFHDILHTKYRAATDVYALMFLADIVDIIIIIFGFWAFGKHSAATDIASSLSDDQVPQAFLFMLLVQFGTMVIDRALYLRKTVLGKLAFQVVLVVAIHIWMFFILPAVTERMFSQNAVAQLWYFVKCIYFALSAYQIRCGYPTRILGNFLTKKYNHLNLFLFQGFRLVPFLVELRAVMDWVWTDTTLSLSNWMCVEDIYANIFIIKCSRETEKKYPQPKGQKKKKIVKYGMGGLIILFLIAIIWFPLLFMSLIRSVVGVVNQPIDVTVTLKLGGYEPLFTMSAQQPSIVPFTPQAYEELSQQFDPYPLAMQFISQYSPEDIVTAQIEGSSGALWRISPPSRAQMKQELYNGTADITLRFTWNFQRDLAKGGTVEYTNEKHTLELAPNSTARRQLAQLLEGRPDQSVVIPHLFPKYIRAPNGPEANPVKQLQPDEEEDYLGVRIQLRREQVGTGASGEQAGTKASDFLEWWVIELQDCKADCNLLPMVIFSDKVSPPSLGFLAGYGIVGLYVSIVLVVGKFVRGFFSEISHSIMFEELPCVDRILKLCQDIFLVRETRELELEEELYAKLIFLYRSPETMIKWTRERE
Piezo1 (Homo sapiens, UniProt Q92508), sequence (Q92508 whole entry): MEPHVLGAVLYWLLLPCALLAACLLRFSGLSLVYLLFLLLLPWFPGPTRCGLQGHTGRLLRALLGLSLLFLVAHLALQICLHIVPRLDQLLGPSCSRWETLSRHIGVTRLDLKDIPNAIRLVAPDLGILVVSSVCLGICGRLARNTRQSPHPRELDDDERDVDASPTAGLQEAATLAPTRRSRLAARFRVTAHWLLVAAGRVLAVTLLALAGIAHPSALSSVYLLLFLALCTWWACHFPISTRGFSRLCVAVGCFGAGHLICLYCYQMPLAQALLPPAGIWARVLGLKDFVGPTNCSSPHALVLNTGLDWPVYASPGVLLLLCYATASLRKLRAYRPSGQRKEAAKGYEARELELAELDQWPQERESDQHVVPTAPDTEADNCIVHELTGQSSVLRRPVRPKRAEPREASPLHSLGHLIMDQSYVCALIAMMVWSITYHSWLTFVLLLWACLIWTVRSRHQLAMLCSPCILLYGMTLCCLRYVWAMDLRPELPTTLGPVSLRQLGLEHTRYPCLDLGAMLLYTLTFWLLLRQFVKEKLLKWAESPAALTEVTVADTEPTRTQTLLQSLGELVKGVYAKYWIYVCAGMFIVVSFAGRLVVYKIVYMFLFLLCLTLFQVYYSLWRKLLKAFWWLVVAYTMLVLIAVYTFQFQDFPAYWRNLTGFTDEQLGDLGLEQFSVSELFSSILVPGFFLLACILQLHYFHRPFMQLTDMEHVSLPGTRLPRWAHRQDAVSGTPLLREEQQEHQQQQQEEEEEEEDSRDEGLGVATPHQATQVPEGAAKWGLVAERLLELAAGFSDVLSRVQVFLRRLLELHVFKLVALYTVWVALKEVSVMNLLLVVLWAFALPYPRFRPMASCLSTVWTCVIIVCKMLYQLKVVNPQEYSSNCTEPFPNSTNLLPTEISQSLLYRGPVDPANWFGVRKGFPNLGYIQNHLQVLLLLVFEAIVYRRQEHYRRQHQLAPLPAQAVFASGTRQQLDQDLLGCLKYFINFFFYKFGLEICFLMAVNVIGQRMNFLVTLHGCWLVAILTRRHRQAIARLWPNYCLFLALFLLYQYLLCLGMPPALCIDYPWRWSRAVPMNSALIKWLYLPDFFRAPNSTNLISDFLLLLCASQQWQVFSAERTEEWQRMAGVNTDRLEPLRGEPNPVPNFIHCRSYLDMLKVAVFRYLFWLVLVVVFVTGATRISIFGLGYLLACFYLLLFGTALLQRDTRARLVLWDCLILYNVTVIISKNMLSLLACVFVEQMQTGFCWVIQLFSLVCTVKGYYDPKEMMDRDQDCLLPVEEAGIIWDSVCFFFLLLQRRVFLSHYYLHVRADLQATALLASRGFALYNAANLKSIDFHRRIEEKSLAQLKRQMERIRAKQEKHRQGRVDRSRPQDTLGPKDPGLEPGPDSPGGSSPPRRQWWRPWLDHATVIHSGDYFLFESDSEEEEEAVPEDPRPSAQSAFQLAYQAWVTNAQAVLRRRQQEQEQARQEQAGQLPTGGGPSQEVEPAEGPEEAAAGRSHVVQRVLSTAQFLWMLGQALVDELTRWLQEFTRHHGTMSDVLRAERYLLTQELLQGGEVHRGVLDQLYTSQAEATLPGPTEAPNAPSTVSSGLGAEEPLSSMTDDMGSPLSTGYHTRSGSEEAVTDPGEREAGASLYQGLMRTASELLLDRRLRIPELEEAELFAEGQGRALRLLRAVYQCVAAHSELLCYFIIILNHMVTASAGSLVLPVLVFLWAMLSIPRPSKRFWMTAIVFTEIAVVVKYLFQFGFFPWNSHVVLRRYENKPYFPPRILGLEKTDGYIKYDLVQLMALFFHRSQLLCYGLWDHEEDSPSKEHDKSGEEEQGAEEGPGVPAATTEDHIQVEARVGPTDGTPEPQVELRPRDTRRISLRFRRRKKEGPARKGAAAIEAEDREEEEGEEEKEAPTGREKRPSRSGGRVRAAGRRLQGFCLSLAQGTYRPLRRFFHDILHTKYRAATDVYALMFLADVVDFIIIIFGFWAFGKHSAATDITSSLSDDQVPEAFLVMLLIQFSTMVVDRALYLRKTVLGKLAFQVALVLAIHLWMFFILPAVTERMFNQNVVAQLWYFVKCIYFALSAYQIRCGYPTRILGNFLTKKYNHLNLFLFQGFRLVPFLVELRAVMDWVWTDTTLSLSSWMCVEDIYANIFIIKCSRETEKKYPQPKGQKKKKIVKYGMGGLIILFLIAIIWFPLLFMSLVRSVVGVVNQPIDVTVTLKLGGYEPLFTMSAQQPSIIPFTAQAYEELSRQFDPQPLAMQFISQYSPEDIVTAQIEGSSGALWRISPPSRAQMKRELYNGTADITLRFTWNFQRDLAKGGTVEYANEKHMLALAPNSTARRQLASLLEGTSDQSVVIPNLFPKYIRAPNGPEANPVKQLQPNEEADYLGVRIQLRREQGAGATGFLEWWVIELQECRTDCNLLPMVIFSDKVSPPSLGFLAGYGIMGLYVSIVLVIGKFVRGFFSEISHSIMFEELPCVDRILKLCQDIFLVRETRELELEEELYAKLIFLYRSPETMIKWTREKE

NC(=O)c1ncn([C@@H]2O[C@H](COP(=O)(O)O)[C@@H](O)[C@H]2O)c1N [AICAR, 5-aminoimidazole-4-carboxamide ribonucleotide]
DMOG-induced abnormalities (HIF, VEGF, ZO-1, vimentin, migration) [1]: fully prevented

O=C1NC(=O)/C(=C/c2ccc3c(c2)OC(F)(F)O3)S1 [AS604850]
reduction of F-actin depolymerisation by GIP stimulation [2]: ~ 30%

Nc1ncnc2c1ncn2[C@@H]1O[C@H](CO[P@](=O)(O)O[P@](=O)(O)O[P@@](=O)(O)S)[C@@H](O)[C@H]1O [ATPγS]
glucose uptake [3]: increased glucose uptake

O=C(COc1ccc(C(=O)c2ccccc2)cc1)NC1CCN(Cc2ccccc2)CC1 [AdipoRon]
HFD-induced weight gain [4]: reduced

CC(O)CC(=O)O (stereo not drawn) [Beta-hydroxybutyrate, beta-hydroxybutyrate]
increase in heart rate vs placebo ([5]; n=17): 13.7 ± 1.2 bpm
beta-hydroxybutyrate levels during infusion ([5]; placebo 0.1 ± 0.6): 2.4 ± 0.6 mM

Cc1ccc([C@@H]2O[C@H](CO)[C@@H](O)[C@H](O)[C@H]2O)cc1Cc1ccc(-c2ccc(F)cc2)s1 [CANA, canagliflozin]
HHF alone HR vs placebo ([6]; 95% CI 0.47-0.80): 0.61
HHF/CV death HR vs placebo ([6]; 95% CI 0.57, 0.83, median 2.6 years): 0.69
reduction of risk of HHF/CV death ([6]; overall population): 31%
participants with >30% decline [7]: 4%

CCOc1ccc(Cc2cc([C@@H]3O[C@H](CO)[C@@H](O)[C@H](O)[C@H]3O)ccc2Cl)cc1 [DAPA, dapagliflozin]
hepatic uptake of fatty acids vs placebo ([8]; 10 mg/day): increased
plasma NT-proBNP levels [8]: unaffected

C[C@H](NC(=O)Cc1cc(F)cc(F)c1)C(=O)N[C@H](C(=O)OC(C)(C)C)c1ccccc1 [DAPT]
IL-17A secretion [9]: significantly inhibited

CC/C=C\C/C=C\C/C=C\C/C=C\C/C=C\C/C=C\CCC(=O)O [DHA, docosahexaenoic acid]
DMOG-induced abnormalities (HIF, VEGF, ZO-1, vimentin, migration) [1]: fully prevented

CC(C)OC(=O)C(C)(C)Oc1ccc(C(=O)c2ccc(Cl)cc2)cc1 [Fenofibrate]
CAN outcome OR [10]: 0.91

CCCCCCCCCCCCCCCC(=O)N[C@@H](CCC(=O)NCCCC[C@H](NC(=O)[C@H](C)NC(=O)[C@H](C)NC(=O)[C@H](CCC(N)=O)NC(=O)CNC(=O)[C@H](CCC(=O)O)NC(=O)[C@H](CC(C)C)NC(=O)[C@H](Cc1ccc(O)cc1)NC(=O)[C@H](CO)NC(=O)[C@H](CO)NC(=O)[C@@H](NC(=O)[C@H](CC(=O)O)NC(=O)[C@H](CO)NC(=O)[C@@H](NC(=O)[C@H](Cc1ccccc1)NC(=O)[C@@H](NC(=O)CNC(=O)[C@H](CCC(=O)O)NC(=O)[C@H](C)NC(=O)[C@@H](N)Cc1cnc[nH]1)[C@@H](C)O)[C@@H](C)O)C(C)C)C(=O)N[C@@H](CCC(=O)O)C(=O)N[C@@H](Cc1ccccc1)C(=O)N[C@H](C(=O)N[C@@H](C)C(=O)N[C@@H](Cc1c[nH]c2ccccc12)C(=O)N[C@@H](CC(C)C)C(=O)N[C@H](C(=O)N[C@@H](CCCNC(=N)N)C(=O)NCC(=O)N[C@@H](CCCNC(=N)N)C(=O)NCC(=O)O)C(C)C)[C@@H](C)CC)C(=O)O [Liraglutide]
change in mean FLT-uptake in pancreatic tissue ([11]; after four weeks): +0.08
change in pancreatic volume ([11]; baseline to six weeks, MRI): +0.2 cm^3
change in maximum FLT-uptake ([11]; titration period): +0.3

CC(=O)C=O [MGO, methylglyoxal]
increase of circulating neutrophils vs PBS ([12]; 25μg iv bolus, after 10 min): 7 fold
increase of hepatic neutrophils ([12]; 10 min post injection): 9 fold
decrease of CD11b expression in the aorta ([12]; after 10 min): 19.9 fold
macrophage numbers in the liver ([12]; after 72h, control 24.2±6.8): 35.7±6.5 macrophages per microscopic view
impairment of tube formation capacity [13]: ~ 70%
impairment of cell migration ([13]; transwell assay): ~ 30%

CCOC(=O)C1Cc2ccccc2CN1C(=O)c1ccc(SC)s1 (stereo not shown) [SR8278]
attenuation of beta-cell apoptosis ([14]; glucotoxicity or cytokines, antagonist or siRNA): ~ 30%

CCOC(=O)N1CCC(CN(Cc2ccc(Cl)cc2)Cc2ccc([N+](=O)[O-])s2)C1 (stereo not shown) [SR9009]
decrease of glucose-stimulated insulin secretion ([14]; INS-1E cells and human islets): 70%

CCOC(=O)[C@H](C)C[C@@H](Cc1ccc(-c2ccccc2)cc1)NC(=O)CCC(=O)O [Sacubitril, sacubitril]
increase of exogenous glucagon levels (iAUC0-60 min) [15]: 1.9 fold

C[C@H](CCC(=O)NCCS(=O)(=O)O)[C@H]1CC[C@H]2[C@@H]3[C@H](O)C[C@@H]4C[C@H](O)CC[C@]4(C)[C@H]3C[C@H](O)[C@]12C [TCA, taurocholic acid]
plasma glucose iAUC 0-180 min [16]: 568 ± 38 mmol·min/L

C[C@@H]1C[C@H]2[C@@H]3CCC4=CC(=O)C=C[C@]4(C)[C@@]3(F)[C@@H](O)C[C@]2(C)[C@@]1(O)C(=O)CO [dexamethasone]
reduction of basal and insulin-stimulated glucose uptake [17]: ~ 50%

OC[C@H]1O[C@@H](c2ccc(Cl)c(Cc3ccc(O[C@H]4CCOC4)cc3)c2)[C@H](O)[C@@H](O)[C@@H]1O [empagliflozin]
hypothalamic blood flow response to intranasal insulin [18]: significant insulin-induced decrease
left ventricular mass index (LVMI) [19]: 111,1 g/m2
body weight ([20]; 10mg/kg, 8 weeks, HFD 49.5 ± 2.8): 41.2 ± 1.5 g
fat mass ([20]; HFD 17.6 ± 3.4): 10.7 ± 2.6 g
AUC insulin ([20]; HFD 9617± 242): 6263 ± 337
AUC glucose ([20]; HFD 38739± 1750): 27714 ± 1052
plasma glucose, fructosamine, glycated albumin and UACR [21]: decreased
systolic blood pressure, empagliflozin vs dapagliflozin ([22]; CI -2.35 to -0.12): -1.24 mmHg
diastolic blood pressure, mean difference versus placebo ([22]; network meta-analysis): -1.73 mmHg

CC#CCn1c(N2CCC[C@@H](N)C2)nc2c1c(=O)n(Cc1nc(C)c3ccccc3n1)c(=O)n2C [linagliptin]
hypoglycaemia rates vs glimepiride [23]: significantly lower

Clc1cccc(Cl)c1CSc1nnc(-c2cnccn2)s1 [yoda1]
increase of insulin secretion ([24]; glucose alone almost 3-fold): ~ 7 fold

GsMTx4
reduction of insulin release [24]: > 30%
reduction of amplitude of glucose-induced [Ca2+]i oscillations [25]: ~ 80%

dulaglutide
body weight loss vs vehicle [26]: -2.5%
MACE-3 hazard ratio vs placebo [27]: 0.88

insulin detemir [IDet]
risk of major congenital malformations, perinatal or neonatal deaths vs other basal insulin [28]: not associated with excess risk

sacubitril / valsartan [sacubitril/valsartan]
increase of postprandial glucagon levels (iAUC0-240 min) [29]: 2.7 fold
